Screens deposited in PubChem BioAssay by several laboratories.
H69AR inhibit: proliferation blockers of H69AR lung cancer cells, primary screen, cell-based, human, 86K library. H69AR lung tumor viability, ATP luminescence, 72 h; stronger effect = lower value. viability, % at 10 µM. 85,000 tested, 6% active. AID 598, 2007;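 active = viability at or below 40%; inactive = viability above 40%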;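 note: multidrug resistant small cell line overexpressing MRP-1 efflux transporter; 100% = mean luminescence of untreated control wells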
Jurkat viability: cytotoxicity toward Jurkat T cells, primary screen, cytotoxicity control, cell-based, Jurkat E6.1, 60K MLSMR library; Jurkat E6.1 viability, ATP luminescence, 48 h; inhibition, % at 4 µM; 56,000 tested, 1.2% active; AID 463, 2006;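 active = inhibition above the mean inhibition of all tested compounds plus 3 SD, cut at about 28% in these data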
HUVEC inhibit: inhibitors of HUVEC proliferation, primary screen, cell-based, 384-well; CellTiter-Glo luminescence, 72 h; stronger effect = lower value; viability, % at 10 µM (by protocol); 86,000 tested, 1.1% active;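 active = viability at or below 30%; inactive = viability above 30%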;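 note: 100% = median luminescence of DMSO-only cell control wells on each plate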
Fibroblast inh: antiproliferative effect on LL 47 fibroblasts – human, LL 47 cells, CellTiter-Glo luminescence, primary screen; LL 47 human lung fibroblast viability, ATP luminescence; stronger effect = lower value; viability, % at 10 µM; 85,000 tested, 1.1% active; AID 719, 2007;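 active = viability at or below 50% in the single dose screen; inactive = viability above 50%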;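 note: compound exposure lasted 72 h before the ATP readout; 100% = median luminescence of untreated cell-only wells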
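Test system: LL 47 human lung fibroblasts / Quantity: 1,150 cells in each well / Medium: IMEM growth medium with 15% fetal bovine serum / Incubation: 72 h compound exposure at 37 °C after overnight plating / Detection: CellTiter-Glo luminescence measuring cellular ATP / Read-out: % viability versus median cells-only luminescence / Benchmarks: cell-only wells, no compound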
Ecoli WT expand: growth inhibitors of wild-type E. coli, primary screen, strain BW25113, expanded library, OD600 | growth inhibition, % at 100 µM | OD600 absorbance | 98,000 tested, 0.15% active;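 active = growth inhibition above about 50% at one test dose, limit read from the data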;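 note: growth measured after 20 h incubation at 37 °C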
tolC growth inh: growth inhibitors of E. coli tolC mutant, primary screen, strain BW25113 ΔtolC::kan, 384-well; 65,000 tested, 2.2% active; growth inhibition, % at 10 µM (by protocol); OD615;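 active = growth inhibition at or above a cutoff equal to the mean over every tested compound plus 3 SD, cut at about 60% in these data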;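 note: growth measured after 20 h incubation at 37 °C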
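Assay system: tolC-deleted E. coli BW25113. Medium: kanamycin-containing LB broth (50 µg/mL). Dosing: 10 µM final, single dose. Timing: bacterial growth with compound for 20 h at 37 °C. Detection: A615 absorbance measurement. Read-out basis: growth inhibition in percent.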
Starred values were filed as active, the others as inactive; . = no result given. Hits are enriched below; roughly 6.4% of the tested compounds scored in any of these assays.

SMILES	H69AR inhibit	Jurkat viability	HUVEC inhibit	Fibroblast inh	Ecoli WT expand	tolC growth inh
CCCC1=C(C(=O)OCC)C(c2ccncc2)n2ncnc2N1 (configuration not stated)	79	.	106	98	5	.
CC(C)(C)CC(=O)NC(=S)N1CCCCCC1	.	.	.	.	-1	.
COc1ccc(C(=O)Nc2nnc(-c3ccccc3)o2)cc1OC	33*	2	86	93	-6	36
CCn1ncc(C2=NOC(C(=O)NCc3ccccc3)C2)c1C (configuration not stated)	26*	93*	50	49*	3	-10
Cc1ccc(S(=O)(=O)/N=C(\CN2CCCCC2)N2CCOCC2)cc1	96	-4	116	99	-11	5
Fc1ccc(-c2cc3nc(-c4ccccc4)cc(N4CCN(CCN5CCOCC5)CC4)n3n2)cc1	26*	10	32	57	9	29
Cc1c(C(=O)Nc2cnccn2)oc2ccccc12	38*	26	80	83	-12	-4
Cc1cc(OCCNCCO)cc(C)c1Cl	92	-6	88	102	11	-6
CCN(CC)CCn1c(=N)n(CCOc2ccccc2)c2ccccc21	10*	.	64	33*	6	.
COc1ccccc1-n1cnc2cc(NCc3cccs3)ccc21	27*	.	41	46*	-1	.
O=C(CN1CCN(S(=O)(=O)c2ccc(Cl)cc2)CC1)Nc1ccc2c(c1)OCCO2	67	2	88	104	-9	12
CCOc1ccc(NC(=NCc2ccc3c(c2)OCO3)SC2CC(=O)N(c3ccccc3)C2=O)cc1 (configuration not stated)	35*	.	53	83	.	.
N#CC1=C(SCC(=O)NC2CC2)NC(=O)C(C#N)C12CCCCC2 (configuration not stated)	100	2	84	95	1	7
Cc1ccc(C)c(N2CCN(C(=O)c3ccc(Cn4c(=O)[nH]c5ccccc5c4=O)cc3)CC2)c1	7.5*	-3	37	93	-10	25
O=C(CCN1CCN(CCO)CC1)Nc1ccc(OCc2ccccc2)cc1	83	4	89	96	14	-15
COc1cccc(CN2C(=O)C3CCCN3c3ccc(S(=O)(=O)N4CCOCC4)cc32)c1 (configuration not stated)	.	.	.	.	-1	.
CCOc1ccc2[nH]c(=O)c(CN(Cc3cccs3)C(CC)c3nnnn3C(C)(C)CC)cc2c1 (configuration not stated)	4.9*	0	56	62	-16	38
COc1ccc(-c2csc3ncnc(NCCN4CCOCC4)c23)cc1	21*	0	47	64	6	4
O=C(Nc1ccc2nc(-c3cccs3)[nH]c2c1)c1ccco1	71	4	113	102	-2	90*
CCCCNC(=O)c1ccc(S(=O)(=O)c2ccc(Cl)cc2)c(NC(C)=O)c1	93	.	104	101	6	.
CCCCNC(=O)c1cc2c(-c3ccc(Cl)cc3)nn(C)c2s1	36*	-3	75	62	-6	-2
CCn1c(=O)cc(SCC(=O)NCc2ccco2)c2ccccc21	39*	20	60	89	-3	1
CCCCCCCCC(=O)N/N=C/c1ccccn1	.	.	.	.	22	.
COC(=O)c1ccc(C(=O)OC)c(NC(=O)CSc2cccc[n+]2[O-])c1	2.2*	.	90	98	50*	.
COc1ccc2cc(CN(Cc3ccco3)Cc3nnnn3C3CCCCC3)c(=O)[nH]c2c1	47	2	98	91	-15	23
SMILES	H69AR inhibit	Jurkat viability	HUVEC inhibit	Fibroblast inh	Ecoli WT expand	tolC growth inh
O=S(=O)(Cc1ccccc1)N1CCN(Cc2ccc3c(c2)OCO3)CC1	93	.	109	101	2	13
CCOC(=O)Cc1csc(NC(=O)NC2(C(F)(F)F)Oc3ccc(Cl)cc3O2)n1 (configuration not stated)	.	.	.	.	1	.
O=C(Nc1ccc2snnc2c1)Nc1cccc2ccccc12	9.3*	.	60	92	-3	.
N/C(=N\OC(=O)C1CCCCC1)c1ccccn1	.	.	.	.	6	.
N#CC(c1ccc(Cl)cc1)c1ccc2c(C(F)(F)F)cc(C(F)(F)F)nc2n1 (configuration not stated)	4.6*	.	27*	18*	-7	.
Cc1cc2c(=O)n(Cc3ccco3)c(SCC(=O)c3ccc(Cl)s3)nc2s1	13*	12	82	100	1	9
CCOC(=O)C(C)CC(C)C(=O)N1CCOCCOCCN(C(=O)C(C)CC(C)C(=O)OCC)CCOCC1 (configuration not stated)	78	.	95	95	9	.
CC(C)c1nc(N2CCN(C(=O)c3ccco3)CC2)c2c3c(sc2n1)CCCC3	88	4	93	96	3	79*
C=C(C)COc1ccc(-c2n[nH]c(C)c2-c2ccc(OC)cc2)c(O)c1	14*	.	11*	33*	25	.
Cc1ccc(CN2CCN(/N=C/c3cc(Br)ccc3O)CC2)cc1	.	.	.	.	-7	.
CCc1sc(C(=O)NC2CCN(C)CC2)cc1Br	98	-4	89	104	2	-9
CCC(=O)Nc1nonc1-c1nc2ccccc2n1Cc1cccc2ccccc12	24*	.	51	51	.	.
CCOC(=O)c1[nH]c2c(c1C)C(=O)CC(c1ccc(OCC)c(OC)c1)C2 (configuration not stated)	83	.	94	104	-3	-8
CCCCOc1ccc(-c2c(C#N)c(N)nc(SCC(N)=O)c2C#N)cc1	35*	2	67	.	1	70*
Cc1sc2nc(SCc3ccccc3)n(Cc3ccco3)c(=O)c2c1C	96	.	94	94	-24	.
N#Cc1c(NC(=O)CSc2nnc(-c3ccccc3O)n2-c2ccccc2)sc2c1CCCC2	49	2	87	99	-5	14
CCc1ccc2[nH]c(=O)c(CN(Cc3ccc4c(c3)OCO4)Cc3nnnn3C3CCCC3)cc2c1	4.8*	3	62	89	-9	49
COc1ccc(-c2c(C)nn(-c3ccccc3)c2N)cc1OC	92	.	93	100	.	.
Cc1noc2ncnc(Sc3c(Cl)cccc3Cl)c12	16*	.	52	49*	-12	.
CC(=O)Nc1ccc(NC(=O)CSc2ccc(C)cc2)cc1	104	.	108	100	5	.
Cc1onc(-c2c(Cl)cccc2Cl)c1C(=O)N1CCc2ccccc2C1	81	.	91	94	2	.
COc1ccc([N+](=O)[O-])cc1COc1cc(C)cc2oc(=O)cc(-c3ccccc3)c12	.	.	.	.	-19	.
Cc1nc2ncnn2c(N2CCN(C(c3ccccc3)c3ccccc3)CC2)c1C	79	2	63	102	6	62*
